# What was measured:
# Enterobacter cloacae = assay: Antibacterial activity against gram negative organism, […] (MA2646); assay type: functional
# Escherichia coli = assay: Antibacterial activity was determined against gram negative organism, E. coli(vogel); assay type: functional
# Summary of the method: (§1)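 MIC by standard microtitration against a panel of 10 representative Gram-negative and Gram-positive organisms; values reported in µg/mL.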
# Klebsiella pneumoniae = assay: Antibacterial activity was determined against gram negative organism, K. pneumoniae (MGH-2); assay type: functional; summary of the method: as §1
# Mus musculus [1] = assay: In vivo subcutaneous protective dose was determined in female charles river CD-1 mice infected with Streptococcus pneumoniae; assay type: functional; conditions: sc, read-out: PD50
# Summary of the method: (§2)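 Acute lethal systemic infection model in mice; drug given by subcutaneous injection; potency read out as median protective dose (PD50), in mg/kg.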
# Mus musculus [2] = assay: In vivo oral protective dose was determined in female charles river CD-1 mice infected with Escherichia coli (vogel); assay type: functional; conditions: Mus musculus, po; read-out: PD50
# Summary of the method: (§3)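 Acute lethal systemic infection model in mice; drug given orally by gavage; potency read out as median protective dose (PD50), in mg/kg.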
# Mus musculus [3] = assay: In vivo oral protective dose was determined in female charles river CD-1 mice infected with Streptococcus pneumoniae; assay type: functional; conditions: read-out: PD50; summary of the method: as §3
# Mus musculus [4] = assay: In vivo subcutaneous protective dose was determined in female charles river CD-1 mice infected with Escherichia coli (vogel); assay type: functional; conditions: sc, read-out: PD50; summary of the method: as §2
# Pseudomonas aeruginosa = assay: Antibacterial activity was determined against gram negative organism, Pseudomonas aeruginosa (UI-18); assay type: functional; summary of the method: as §1
# Bacteria = assay: Antibacterial activity was determined against gram negative organism, Providencia rettgeri. (M1771); assay type: functional; summary of the method: as §1
# Streptococcus pneumoniae = assay: Antibacterial activity was determined against gram positive organism, Streptococcus pneumoniae (SV-1); assay type: functional; summary of the method: as §1
# Enterococcus faecalis = assay: Antibacterial activity was determined against gram positive organism, Streptococcus faecalis (MGH-2); assay type: functional; summary of the method: as §1
# Streptococcus pyogenes = assay: Antibacterial activity was determined against gram positive organism, Streptococcus pyogenes (C203); assay type: functional; summary of the method: as §1
# Staphylococcus aureus [5] = assay: Antibacterial activity was determined against gram positive organism, Staphylococcus aureus (H228); assay type: functional; summary of the method: as §1
# Staphylococcus aureus [6] = assay: Antibacterial activity was determined against gram positive organism, Staphylococcus aureus (UC76); assay type: functional; summary of the method: as §1
# [7] = MIC ratio measured as the mean MICs of gram-negative bacteria; assay type: functional
# Summary of the method: (§4)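 Geometric mean of the MICs (µg/mL) over the Gram-negative or the Gram-positive strains of the 10-organism microtitration panel, calculated separately for each class.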
# [8] = MIC ratio measured as the mean MICs of gram-positive bacteria; assay type: functional; summary of the method: as §4
# [9] = target: DNA gyrase (Escherichia coli) (UniProt P0AES6+P0AES4)
SMILES,MIC (Enterobacter cloacae),MIC (Escherichia coli),MIC (Klebsiella pneumoniae),ED50 (Mus musculus [1]),ED50 (Mus musculus [2]),ED50 (Mus musculus [3]),ED50 (Mus musculus [4]),MIC (Pseudomonas aeruginosa),MIC (Bacteria),MIC (Streptococcus pneumoniae),MIC (Enterococcus faecalis),MIC (Streptococcus pyogenes),MIC (Staphylococcus aureus [5]),MIC (Staphylococcus aureus [6]),Ratio [7],Ratio [8],DNA cleavage [9]
Cc1c(F)c(N2CCNCC2)c(F)c2c1c(=O)c(C(=O)O)cn2C1CC1,0.025 µg/mL,0.025 µg/mL,0.025 µg/mL,13.5 mg/kg,0.4 mg/kg,14 mg/kg,0.2 mg/kg,0.2 µg/mL,0.05 µg/mL,0.025 µg/mL,0.05 µg/mL,0.05 µg/mL,0.025 µg/mL,0.025 µg/mL,0.043,0.033,2.75 µg/mL
Cc1c(F)c(N2CCC(N)C2)c(F)c2c1c(=O)c(C(=O)O)cn2C1CC1 (stereo unspecified),0.006 µg/mL,0.006 µg/mL,0.013 µg/mL,1.6 mg/kg,2 mg/kg,3 mg/kg,0.5 mg/kg,0.4 µg/mL,0.025 µg/mL,0.003 µg/mL,0.025 µg/mL,0.013 µg/mL,0.013 µg/mL,0.003 µg/mL,0.021,0.0082,3 µg/mL
Cc1c(F)c(N2CCNC(C)C2)cc2c1c(=O)c(C(=O)O)cn2C1CC1 (stereo unspecified) [GREPAFLOXACIN],0.025 µg/mL,0.013 µg/mL,0.05 µg/mL,8 mg/kg,1.5 mg/kg,24 mg/kg,0.5 mg/kg,0.8 µg/mL,0.2 µg/mL,0.025 µg/mL,0.1 µg/mL,0.05 µg/mL,0.1 µg/mL,0.025 µg/mL,0.6,2.07,3.75 µg/mL
